# Screening data (PubChem)
# APJ agonist: agonists of human apelin receptor APJ, primary screen, CHO-K1 cells, PathHunter beta-arrestin, luminescence; P35414; 0% DMSO wells, 100% apelin; activation, % at 20 µM; hit rate 0.11% among 330,000;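 active means activation more than six SD over the plate average, tested at 20 µM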
#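 Material: CHO-K1 APJ beta-arrestin complementation cell line; Input: cell density 1000 per well; Incubation: compound stimulation 90 min at 25 °C, detection 60 min; Signal: luminescence from split beta-galactosidase complementation, Galacton Star/Emerald II substrate; Controls: DMSO-only wells as negative, 10 nM Apelin-13 as positive control.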
# H9c2 TAG inh: inhibitors of triacylglycerol accumulation, primary screen, cell-based, uHTS, fluorescence, H9c2; H9c2 cells, Nile Red lipid (TAG) fluorescence; cells loaded with 200 µM oleic acid; inhibition, % at 12.5 µM; hit rate 0.66% among 230,000; AID 651582, 2012;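 active means pattern-corrected inhibition of lipid staining of at least 50% with the nuclear-stain viability signal not falling by more than 50%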
# CXCR6 block: CXCR6 receptor inhibitors, primary screen, cell-based, beta-arrestin, luminescence, CHO-K1 PathHunter, 1536-well; inhibition, % at 20 µM; AID 602244, 2012; C-X-C chemokine receptor type 6 (Homo sapiens), O00574; hit rate 0.36% among 360,000; in the data active means inhibition above about 34%, passing the limit was not always enough;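 further: antagonist mode with CXCL16 agonist at 10 nM final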
# APJ antagonist: antagonists of human apelin receptor APJ, primary screen, CHO-K1 cells, beta-arrestin complementation, luminescence | P35414 | inhibition, % at 20 µM | hit rate 0.32% among 330,000 | AID 2521, 2010;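 active means inhibition above about 40% at 20 µM, limit read from the data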;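 further: cells challenged with 10 nM apelin-13 agonist together with compound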
# CCR6 antagonist: CCR6 receptor antagonists, primary screen, cell-based, CHO-K1, luminescence, beta-arrestin, uHTS; inhibition, % at 20 µM; CHO-K1 CCR6 PathHunter beta-arrestin, CCL20-stimulated; hit rate 0.49% among 340,000; C-C chemokine receptor type 6 (Homo sapiens), P51684;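 active means compounds whose inhibition of the agonist-driven luminescence signal at 20 µM reaches about 50%, limit read from the data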;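 further: cells stimulated with CCL20 at 14 nM final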
# EBI2 antag: EBI2 receptor antagonists, beta-arrestin recruitment, primary screen, cell-based, luminescence, 7a,25-OHC stimulation, uHTS. 7a,25-OHC stimulated. inhibition, % at 5 µM. hit rate 0.81% among 360,000; in the data active means inhibition above about 38%;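 further: enzyme fragment complementation signal reports receptor beta-arrestin coupling in cells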
# Target sequence (P32249 whole entry, looked up, the tested form may be a part): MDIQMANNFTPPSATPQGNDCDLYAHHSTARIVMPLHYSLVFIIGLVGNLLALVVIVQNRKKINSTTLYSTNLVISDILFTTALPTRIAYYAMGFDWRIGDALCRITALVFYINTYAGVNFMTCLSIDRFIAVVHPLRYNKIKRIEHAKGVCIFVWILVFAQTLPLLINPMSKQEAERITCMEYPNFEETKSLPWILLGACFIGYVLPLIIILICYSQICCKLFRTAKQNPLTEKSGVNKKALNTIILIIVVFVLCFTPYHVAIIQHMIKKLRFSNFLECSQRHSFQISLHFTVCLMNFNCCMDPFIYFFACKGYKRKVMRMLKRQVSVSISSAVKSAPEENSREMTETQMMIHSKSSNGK
# APJ antag conf: APJ antagonists blocking beta-arrestin recruitment, confirmation, cell-based, luminescence, single concentration, uHTS hits | inhibition, % at 20 µM | hit rate 66% among 950 | shares compounds with APJ antagonist | antagonist mode; in the data active means inhibition above about 50%
# CXCR6 confirm: CXCR6 receptor antagonists, confirmation, cell-based, single concentration, beta-arrestin, luminescence. shares compounds with CXCR6 block. CHO-K1 CXCR6 PathHunter beta-arrestin. inhibition, % at 20 µM. hit rate 65% among 700;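 active means mean inhibition over four retests above 40%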;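 further: receptor stimulated with 10 nM CXCL16 agonist; beta-galactosidase fragment complementation upon beta-arrestin recruitment to receptor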
# Hits are given with their value; . = inactive; / = not tested or not shown. The list is not random: actives were taken first. Their share in the collection is about 1.9%.
SMILES,APJ agonist,H9c2 TAG inh,CXCR6 block,APJ antagonist,CCR6 antagonist,EBI2 antag,APJ antag conf,CXCR6 confirm
Cc1ccc(NC(=O)COC(=O)c2ccc(CN3CCCC3=O)cc2)c(Cl)c1,.,.,.,.,.,.,/,/
Cc1ccc(NC(=S)NNc2ccc(C(=O)O)cc2[N+](=O)[O-])cc1C,.,.,41,42,.,.,.,42
COc1ccc(-n2nnnc2C(CCc2ccccc2)N2CCN(C/C=C/c3ccccc3)CC2)cc1 (centres undefined),/,/,.,/,/,.,/,/
O=S(=O)(Nc1cc(S(=O)(=O)N2CCOCC2)ccc1NCC1CCCO1)c1ccc(F)cc1 (centres undefined),.,.,.,.,.,.,/,/
COc1ccc(C(=O)Nc2ccnn2C2CCN(C(=O)c3cc(C)on3)CC2)cc1,.,.,.,.,.,.,/,/
Fc1ccc(NC(=S)NNc2ncc(C(F)(F)F)cc2Cl)c(F)c1,.,/,81,72,92,.,99,76
COc1cc(/C=C(\C#N)c2nc(-c3cc4ccccc4oc3=O)cs2)ccc1O,.,.,49,53,60,.,76,49
O=C(NNC(=O)C12CC3CC(CC(C3)C1)C2)c1ccccn1,.,.,71,49,92,.,69,79
N#Cc1c([N+](=O)[O-])cc([N+](=O)[O-])cc1S(=O)(=O)Cc1ccccc1,.,.,95,64,106,.,61,87
CCn1c(=O)cc(NC2=NCC(C)CN2c2cccc(Cl)c2)n(C)c1=O (centres undefined),.,/,57,62,66,.,110,59
O=C(NNC(=S)Nc1ccccc1)c1ccncc1,.,.,.,.,.,.,/,/
CCS(=O)(=O)c1ncc(Cl)c(C(=O)Nc2ccc(S(=O)(=O)N(C)c3ccccc3)cc2)n1,.,/,85,67,94,86,102,92
CCOC(=O)C1=C(C)NC2=C(C(=O)CC(c3cccs3)C2)C1c1cccs1 (centres undefined),.,.,42,41,54,.,73,45
COc1ccc(C(=O)C2CCCN(C(=O)c3csc(SC)n3)C2)cc1F (centres undefined),/,.,.,/,/,.,/,/
CC1(C)CC(=O)C2=C(C1)OC1=C(C(=O)CC(C)(C)C1)C2c1ccc(O)cc1O,.,/,66,52,93,.,105,88
CCc1nn(CC(=O)NCCCN2CCOCC2)c(=O)c2cc3c(OC)cccc3n12,/,/,.,/,.,.,/,/
COc1cc(/C=C/[N+](=O)[O-])ccc1OC(=O)c1cc2ccccc2oc1=O,.,/,76,46,.,.,91,69
COc1cccc(C(=O)Nc2cc(C(=O)NCc3ccc(C)cc3)ccc2N2CCC3(CC2)CC(c2cccc(Br)c2)=NO3)c1,.,.,.,.,.,.,/,/
Cc1ccc(C(=O)CCS(=O)(=O)c2ccc(Br)cc2)cc1,.,.,.,.,.,.,/,/
COc1ccccc1C(CNC(=O)c1cccc(S(=O)(=O)N2c3ccccc3CC2C)c1)N(C)C (centres undefined),/,.,.,/,.,.,/,/
COc1ccc(CCn2c(=N)c(C(=O)NC3CCCC3)cc3c(=O)n4cccc(C)c4nc32)cc1,.,/,.,45.9,.,.,.,/
O=C(CN1C(=O)C2C3CCC(C3)C2C1=O)OCC(=O)c1cccc([N+](=O)[O-])c1 (centres undefined),.,.,.,60.8,61.8,.,88.9,/
O=C(Nc1ccc(F)c(Cl)c1)[C@@H]1O[C@H](CO)[C@H](O)[C@H](O)[C@H]1O,/,.,.,/,/,.,/,/
Cc1ccsc1/C=C/c1ccc2cccc(O)c2n1,.,/,60,46,74,.,.,66
COc1cc(/C=C2\SC(=S)N(NC(=O)c3ccc(O)c(OC)c3)C2=O)ccc1O,.,/,43.3,61.4,57.3,.,99.1,/
SMILES,APJ agonist,H9c2 TAG inh,CXCR6 block,APJ antagonist,CCR6 antagonist,EBI2 antag,APJ antag conf,CXCR6 confirm
CCc1ccc(OC)c(S(=O)(=O)Nc2ccc(Cc3ccncc3)cc2)c1,.,/,.,.,.,.,/,/
O=C(C[n+]1ccc(-c2cc(C(=O)Nc3cccc(C(F)(F)F)c3)c3ccccc3n2)cc1)c1cccc([N+](=O)[O-])c1,.,.,.,52,.,.,63,/
NC(=O)CSc1nc2ccc([N+](=O)[O-])cc2[nH]1,.,.,.,.,.,.,/,/
Cc1cccc2c1-c1sc(C(=O)N3CCc4ccccc4C3)cc1CO2,.,.,.,.,.,.,/,/
O=C(NNC(=O)c1cc(-c2ccc(Cl)cc2)nc2ccccc12)c1csc(N2CCOCC2)n1,.,.,.,.,.,.,/,/
CCCCN1C(=O)/C(=C2\SC(N3CCCCC3)=NC2=O)c2ccccc21,.,/,.,.,.,.,/,/
COC(=O)C[C@@H]1OC[C@H](C)N1S(=O)(=O)c1ccc(C)cc1,/,/,/,/,/,.,/,/
COc1ccc(OC)c(NC(=O)c2nc(S(=O)(=O)Cc3ccccc3)ncc2Cl)c1,.,/,59,63,84,85,96,69
CCC1NC(=O)c2cccnc2-n2c1nc1cc(F)ccc1c2=O (centres undefined),/,.,.,/,/,.,/,/
O=S(=O)(O)c1cc(O)c2c(O)c(N=Nc3cc(Cl)ccc3O)c(S(=O)(=O)O)cc2c1,.,/,.,40.2,60.1,.,69.9,/
Cc1ccn2c(=O)nc(SCC(=O)N3CCCC3)nc2c1,.,.,.,.,.,.,/,/
CCCSc1cc(NCCOC(=O)CCC)c([N+](=O)[O-])c2nonc12,.,/,62,42,84,.,75,72
Cc1c(N2C(=O)/C(=C3/C(=O)N(C)c4ccccc43)SC2=S)c(=O)n(-c2ccccc2)n1C,.,/,.,.,.,.,/,/
Oc1cccc2ccc(/C=C/c3cccs3)nc12,.,/,50,53,72,40,51,51
O=C(Nc1ccc(F)cc1)c1nc(S(=O)(=O)Cc2ccccc2)ncc1Cl,.,/,62,40,78,.,84,67
OCC[C@@H]1C[C@H](O)[C@@H](O)[C@@]2(OCCc3cc(Cl)ccc32)O1,/,/,.,/,/,.,/,/
Cc1noc(C)c1CSc1nc2ccccc2c(=O)n1-c1ccccc1,.,.,.,.,.,.,/,/
COC(=O)CSc1[nH]c2ccc(Br)cc2c1[N+](=O)[O-],.,.,41,41,61,.,55,46
CCC(=O)OCCNc1cc(Sc2nc3ccccc3s2)c2nonc2c1[N+](=O)[O-],.,/,89,68,109,.,86,101
